Measurements from ChEMBL document CHEMBL2331340, “Novel antitumor indolizino[6,7-b]indoles with multiple modes of action: DNA cross-linking and topoisomerase I and II inhibition” (J Med Chem, 2013).
Calls of active or inactive are those of the source. The rule behind the calls is not given here.

Columns and labels:
[1] = system: PC-3; experiment: Cytotoxicity against human PC3 cells after 72 hrs by Alamar blue assay; format: functional, cell-based; conditions: PC-3, 72 h
Summary of the method: (§1)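 Cells exposed to compound for 72 h, then Alamar blue added with a further 10−12 h at 37 °C and a spectrophotometric read. IC50 from six or seven concentrations by median-effect analysis; mean ± STDEV, n = 3. CL141T is a line derived from a patient lung tumor passaged as a SCID mouse xenograft.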

[2] = Cytotoxicity against human HEL299 cells; format: cell-based; conditions: HEL 299
[3] = system: MX1; experiment: Cytotoxicity against human MX1 cells after 72 hrs by SRB assay; format: functional, cell-based; conditions: MX1, 72 h
[4] = Cytotoxicity against human OECM1 cells after 72 hrs by Alamar blue assay; format: functional, cell-based; conditions: OECM1, 72 h; summary of the method: as §1
[5] = target: DNA topoisomerase 2-alpha (Homo sapiens) (UniProt P11388); experiment: Inhibition of DNA topoisomerase 2 (unknown origin)-mediated relaxation of supercoiled pHOT DNA after 30 to 45 mins by agarose gel electrophoresis
Summary of the method: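 Supercoiled pHOT DNA (125 ng) with compound in buffer stated as 0.5 M Tris-HCl pH 8.0, 1.5 M NaCl, 100 mM MgCl2, 5 mM DTT, 300 μg/mL BSA, 20 mM ATP, at 37 °C. Methods state 6 units topo II, figure legend 5 units; 30−45 min, SDS stop. Products run on 1% agarose and stained with ethidium bromide.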

[6] = system: HCT-116; experiment: Cytotoxicity against human HCT116 cells after 72 hrs by Alamar blue assay; format: functional, cell-based; conditions: HCT-116, 72 h; summary of the method: as §1
[7] = Cytotoxicity against human MES-SA/Dx5 cells after 72 hrs by Presto Blue assay; format: functional, cell-based; conditions: MES-SA/Dx5, 72 h
Summary of the method: (§2)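 MES-SA and doxorubicin-resistant MES-SA/dx5 cells exposed for 72 h, then PrestoBlue added for 3 h at 37 °C, absorbance read at 570 and 600 nm. IC50 by median-effect analysis of six or seven concentrations; mean ± STDEV of three to six independent experiments.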

[8] = Resistance factor, ratio of IC50 for human KB-VIN10 cells to IC50 for human KB cells; format: functional
[9] = Cytotoxicity against human CL141T cells after 72 hrs by Alamar blue assay; format: functional, cell-based; summary of the method: as §1
[10] = system: MES-SA; experiment: Resistance factor, ratio of IC50 for human MES-SA/Dx5 cells to IC50 for human MES-SA cells; format: functional
[11] = system: KB; experiment: Cytotoxicity against human KB cells after 72 hrs by Alamar blue assay
[12] = Cytotoxicity against human MES-SA cells after 72 hrs by Presto Blue assay; format: functional, cell-based; summary of the method: as §2
[13] = system: A549; experiment: Cytotoxicity against human A549 cells after 72 hrs by Alamar blue assay; format: functional, cell-based; conditions: A549, 72 h; summary of the method: as §1
[14] = system: CCRF-CEM; experiment: Cytotoxicity against human CCRF-CEM cells after 72 hrs by XTT assay; format: functional, cell-based
Summary of the method: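 CCRF-CEM T-ALL cells incubated with compound for 72 h. XTT with phenazine methosulfate then added for 6 h at 37 °C, absorbance read at 450 and 630 nm. IC50 from six or seven concentrations by median-effect analysis; mean ± STDEV, n = 3.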

[15] = Cytotoxicity against human KB-VIN10 cells after 72 hrs by Alamar blue assay; conditions: KB-VIN10, 72 h
[16] = target: T1, DNA topoisomerase 1 (Homo sapiens) (UniProt P11387); experiment: Inhibition of DNA topoisomerase 1 (unknown origin)-mediated relaxation of supercoiled pHOT DNA at 25 to 200 uM after 30 to 45 mins by agarose gel electrophoresis
T1 sequence (whole entry): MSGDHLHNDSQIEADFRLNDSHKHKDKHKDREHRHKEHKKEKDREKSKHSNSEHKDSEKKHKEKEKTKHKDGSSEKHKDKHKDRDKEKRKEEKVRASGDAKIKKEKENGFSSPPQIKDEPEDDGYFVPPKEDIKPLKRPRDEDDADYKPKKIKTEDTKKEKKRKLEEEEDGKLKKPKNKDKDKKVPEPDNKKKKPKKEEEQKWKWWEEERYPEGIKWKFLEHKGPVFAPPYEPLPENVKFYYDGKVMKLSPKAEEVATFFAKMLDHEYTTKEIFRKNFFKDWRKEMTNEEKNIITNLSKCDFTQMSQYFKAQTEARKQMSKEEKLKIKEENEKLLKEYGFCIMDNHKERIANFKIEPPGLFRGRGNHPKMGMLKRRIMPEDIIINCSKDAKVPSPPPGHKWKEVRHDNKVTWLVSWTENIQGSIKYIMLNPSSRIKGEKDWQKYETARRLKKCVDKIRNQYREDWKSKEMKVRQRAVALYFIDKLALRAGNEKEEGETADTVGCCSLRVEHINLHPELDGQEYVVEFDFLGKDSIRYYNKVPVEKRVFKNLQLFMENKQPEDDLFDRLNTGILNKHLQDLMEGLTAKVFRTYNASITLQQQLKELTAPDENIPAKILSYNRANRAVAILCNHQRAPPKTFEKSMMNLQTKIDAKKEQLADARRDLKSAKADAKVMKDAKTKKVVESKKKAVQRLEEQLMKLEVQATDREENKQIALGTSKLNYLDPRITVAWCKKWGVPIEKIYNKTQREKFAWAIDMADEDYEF
Summary of the method: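 Supercoiled pHOT DNA (200 ng) and compound in 10 mM Tris-HCl pH 7.9 with 1 mM EDTA at 37 °C. Reaction started with 1 unit topo I, run 30−45 min, stopped with 10% SDS. Products separated on 1% agarose at 50 V for 90 min and stained with ethidium bromide.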

[17] = system: HT-29; experiment: Cytotoxicity against human HT-29 cells after 72 hrs by Alamar blue assay; format: functional, cell-based; conditions: HT-29, 72 h; summary of the method: as §1
[18] = target: DNA topoisomerase 2-alpha (Homo sapiens) (UniProt P11388); conditions: 50 to 200 uM

Chain of DNA topoisomerase 2-alpha (Homo sapiens) (P11388 whole entry): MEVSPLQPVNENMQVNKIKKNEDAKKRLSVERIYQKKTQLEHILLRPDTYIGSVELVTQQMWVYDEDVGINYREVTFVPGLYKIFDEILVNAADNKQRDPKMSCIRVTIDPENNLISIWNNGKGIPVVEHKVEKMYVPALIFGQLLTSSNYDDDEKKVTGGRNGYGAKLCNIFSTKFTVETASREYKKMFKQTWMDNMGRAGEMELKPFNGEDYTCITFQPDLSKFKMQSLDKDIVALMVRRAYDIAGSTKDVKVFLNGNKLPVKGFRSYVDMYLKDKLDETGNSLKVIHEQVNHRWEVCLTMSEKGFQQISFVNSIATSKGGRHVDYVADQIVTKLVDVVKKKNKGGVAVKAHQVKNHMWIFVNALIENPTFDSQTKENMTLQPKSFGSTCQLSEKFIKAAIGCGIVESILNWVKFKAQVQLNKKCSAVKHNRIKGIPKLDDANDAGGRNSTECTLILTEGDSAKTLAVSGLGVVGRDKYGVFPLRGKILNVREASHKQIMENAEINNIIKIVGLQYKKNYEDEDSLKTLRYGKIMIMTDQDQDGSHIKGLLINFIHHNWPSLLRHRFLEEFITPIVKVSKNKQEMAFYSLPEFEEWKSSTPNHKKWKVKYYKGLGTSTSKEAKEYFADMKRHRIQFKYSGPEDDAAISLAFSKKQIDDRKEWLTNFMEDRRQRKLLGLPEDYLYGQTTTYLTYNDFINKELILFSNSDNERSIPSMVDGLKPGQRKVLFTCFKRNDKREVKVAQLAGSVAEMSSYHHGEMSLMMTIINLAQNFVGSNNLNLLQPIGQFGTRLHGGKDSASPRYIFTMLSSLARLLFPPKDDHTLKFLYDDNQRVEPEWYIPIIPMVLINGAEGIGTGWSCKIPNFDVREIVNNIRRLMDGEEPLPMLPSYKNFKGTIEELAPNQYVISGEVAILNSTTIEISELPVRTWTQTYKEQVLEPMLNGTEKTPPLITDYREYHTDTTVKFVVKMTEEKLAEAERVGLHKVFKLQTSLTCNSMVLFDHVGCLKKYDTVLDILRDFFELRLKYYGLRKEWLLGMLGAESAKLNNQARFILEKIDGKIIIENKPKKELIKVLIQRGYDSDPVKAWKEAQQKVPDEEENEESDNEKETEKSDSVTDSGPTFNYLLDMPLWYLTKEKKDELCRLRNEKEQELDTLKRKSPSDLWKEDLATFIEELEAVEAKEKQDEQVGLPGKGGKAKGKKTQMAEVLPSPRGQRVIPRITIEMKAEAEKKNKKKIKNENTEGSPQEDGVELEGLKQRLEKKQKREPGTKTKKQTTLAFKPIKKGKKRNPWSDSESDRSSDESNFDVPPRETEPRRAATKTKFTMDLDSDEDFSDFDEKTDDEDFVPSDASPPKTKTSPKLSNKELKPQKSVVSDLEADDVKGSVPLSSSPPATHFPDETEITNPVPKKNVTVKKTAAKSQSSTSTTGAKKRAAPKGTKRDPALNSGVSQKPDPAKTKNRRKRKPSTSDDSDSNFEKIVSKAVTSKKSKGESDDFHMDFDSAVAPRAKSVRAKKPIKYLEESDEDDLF

inhibition [5]	inhibition [16]	inhibition [18]	Structure (SMILES)	IC50 [1] [nM]	IC50 [2] [nM]	IC50 [3] [nM]	IC50 [4] [nM]	IC50 [6] [nM]	IC50 [7] [nM]	Ratio IC50 [8]	IC50 [9] [nM]	Ratio IC50 [10]	IC50 [11] [nM]	IC50 [12] [nM]	IC50 [13] [nM]	IC50 [14] [nM]	IC50 [15] [nM]	IC50 [17] [nM]
Dose-dependent effect	Active		CCNC(=O)OCc1c(COC(=O)NCC)c2n(c1C)Cc1c(c3ccccc3n1C)C2	4110	15500	460	1900	2330	280	0.94	2840	0.36	2750	780	4830	40	2600	11300
		Active	COc1cc([C@@H]2c3cc4c(cc3[C@@H](O[C@@H]3O[C@@H]5CO[C@@H](C)O[C@H]5[C@H](O)[C@H]3O)[C@H]3COC(=O)[C@H]23)OCO4)cc(OC)c1O															
